Activity calls are given as the source filed them. No cut-off for these calls is given here.
Tests used:
Thrombopoietin receptor = target: T1, Thrombopoietin receptor (Homo sapiens, UniProt P40238); experiment: Agonist activity at human TPO receptor expressed in murine BaF3 cells
T1 sequence (P40238 whole entry): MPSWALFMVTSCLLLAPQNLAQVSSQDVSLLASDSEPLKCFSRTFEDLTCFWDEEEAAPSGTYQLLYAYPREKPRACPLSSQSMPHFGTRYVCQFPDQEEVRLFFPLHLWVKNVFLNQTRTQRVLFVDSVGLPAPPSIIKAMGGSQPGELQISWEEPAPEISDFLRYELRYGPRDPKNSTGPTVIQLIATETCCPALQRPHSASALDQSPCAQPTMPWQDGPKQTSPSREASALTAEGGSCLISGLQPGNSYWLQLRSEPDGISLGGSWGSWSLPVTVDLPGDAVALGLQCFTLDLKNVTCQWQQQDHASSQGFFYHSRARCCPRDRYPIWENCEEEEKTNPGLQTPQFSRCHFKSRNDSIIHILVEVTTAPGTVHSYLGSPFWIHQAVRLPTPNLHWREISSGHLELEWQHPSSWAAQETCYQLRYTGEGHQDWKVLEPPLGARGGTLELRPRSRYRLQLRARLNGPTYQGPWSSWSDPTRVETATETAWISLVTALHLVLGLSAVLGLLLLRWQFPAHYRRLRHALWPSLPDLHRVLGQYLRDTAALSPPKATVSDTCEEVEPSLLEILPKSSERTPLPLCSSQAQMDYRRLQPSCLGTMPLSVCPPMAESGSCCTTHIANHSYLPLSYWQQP

Rattus norvegicus [1] = experiment: Toxicity in rat assessed as elevation of ALT level at 50 mg/kg, po; format: organism-based; set-up: dose 50 mg/kg, route oral; conditions: in vivo
Outline: (§1)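 Single oral doses of 50, 250 or 500 mg/kg given to rats, each study with its own control group. Mean serum AST and ALT (IU/L) measured. Histopathology of liver also examined.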

Rattus norvegicus [2] = experiment: Toxicity in rat assessed as elevation of ALT level at 500 mg/kg, po; format: organism-based; set-up: dose 500 mg/kg, route oral; conditions: in vivo
Outline: as §1

[3] = Cmax in rat at 250 mg/kg, po; format: ADME, organism-based; set-up: dose 250 mg/kg, route oral; conditions: in vivo
Outline: (§2)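 Rats given single oral doses of 50, 250 or 500 mg/kg, with a separate vehicle control group in each study. Mean Cmax (µg/mL) and mean AUC0–24 (µg h/mL) taken as total (bound plus unbound) plasma concentrations.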

[4] = Cmax in rat at 500 mg/kg, po; format: ADME, organism-based; set-up: dose 500 mg/kg, route oral; conditions: in vivo
Outline: as §2

Mus musculus [5] = organism: Mus musculus; experiment: Increase of platelets level in human TPO receptor transgenic mouse measured after 6 days; format: functional, organism-based
Outline: (§3)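 Human TPO receptor transgenic mice (knock-out/human knock-in of receptor exons 8–10, spanning the transmembrane domain) and wild-type mice given compound on days 0 and 1. Platelets counted on day 6.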

Rattus norvegicus [6] = experiment: Toxicity in rat assessed as elevation of ALT level at 250 mg/kg, po; format: organism-based; set-up: dose 250 mg/kg, route oral; conditions: in vivo
Outline: as §1

[7] = AUC (0 to 24 hrs) in rat at 50 mg/kg, po; format: ADME, organism-based; set-up: time < 24 hr, dose 50 mg/kg, route oral; conditions: plasma
Outline: as §2

[8] = Cmax in rat at 50 mg/kg, po; format: ADME, organism-based; set-up: dose 50 mg/kg, route oral; conditions: in vivo
Outline: as §2

Rattus norvegicus [9] = experiment: Toxicity in rat assessed as change in clinical pathology at 10 to 150 mg/kg, po after 4 days; format: organism-based; set-up: dose 10-150 mg/kg, route oral; conditions: in vivo, 96 h
Outline: (§4)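 Rats dosed orally once daily for four days at 10, 50 or 150 mg/kg, four animals per dose. Clinical pathology including ALT and bilirubin checked on days 1 and 5. Histopathology examined.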

[10] = AUC (0 to 24 hrs) in rat at 500 mg/kg, po; format: ADME, organism-based; set-up: time < 24 hr, dose 500 mg/kg, route oral; conditions: plasma
Outline: as §2

[11] = AUC (0 to 24 hrs) in rat at 250 mg/kg, po; format: ADME, organism-based; set-up: time < 24 hr, dose 250 mg/kg, route oral; conditions: plasma
Outline: as §2

Rattus norvegicus [12] = experiment: Toxicity in rat assessed as histopathological changes at 10 to 150 mg/kg, po after 4 days; format: organism-based; set-up: dose 10-150 mg/kg, route oral; conditions: in vivo, 96 h
Outline: as §4

Rattus norvegicus [13] = experiment: Toxicity in rat assessed as elevation of AST level at 500 mg/kg, po; format: organism-based; set-up: dose 500 mg/kg, route oral; conditions: in vivo
Outline: as §1

Rattus norvegicus [14] = experiment: Toxicity in rat assessed as elevation of AST level at 250 mg/kg, po; format: organism-based; set-up: dose 250 mg/kg, route oral; conditions: in vivo
Outline: as §1

Rattus norvegicus [15] = experiment: Toxicity in rat assessed as elevation of AST level at 50 mg/kg, po; format: organism-based; set-up: dose 50 mg/kg, route oral; conditions: in vivo
Outline: as §1

Mus musculus [16] = organism: Mus musculus; experiment: Increase of platelets level in mouse measured after 6 days; format: functional, organism-based
Outline: as §3

For `O=C(Nc1nc(-c2ccc(Cl)c(Cl)c2)c(F)s1)c1cnc(N2CCC(C(=O)O)CC2)c(Cl)c1`, the EC50 (Thrombopoietin receptor) was > 1000 nM.
With `CCc1sc(NC(=O)c2cnc(N3CCC(C(=O)O)CC3)c(Cl)c2)nc1-c1ccc(F)c(C(F)(F)F)c1` the EC50 (Thrombopoietin receptor) was 160 nM.
In the case of `CCOCc1cc(-c2nc(NC(=O)c3cnc(N4CCC(C(=O)O)CC4)c(Cl)c3)sc2F)ccc1F`, the EC50 (Thrombopoietin receptor) is reported as > 970 nM.
`CCCc1sc(NC(=O)c2cnc(N3CCC(C(=O)O)CC3)c(Cl)c2)nc1-c1ccc(F)c(C(F)(F)F)c1` showed an EC50 (Thrombopoietin receptor) of 130 nM.
In the case of `Cc1sc(NC(=O)c2cnc(N3CCC(C(=O)O)CC3)c(Cl)c2)nc1-c1ccc(F)c(C(F)(F)F)c1`, the EC50 (Thrombopoietin receptor) is reported as 66 nM.
With `O=C(Nc1nc(-c2cccc(C(F)(F)F)c2F)cs1)c1cnc(N2CCC(C(=O)O)CC2)c(Cl)c1` the Activity (Rattus norvegicus [1]) was 442 IU/L, the Activity (Rattus norvegicus [2]) was 579 IU/L and the Cmax [3] was 48000 ng/mL. The Cmax [4] was 84000 ng/mL, the EC50 (Mus musculus [5]) was 27 µg·h/mL and the Activity (Rattus norvegicus [6]) was 450 IU/L. The AUC(0-t) at 24 h [7] was 84 µg·h/mL, the Cmax [8] was 20000 ng/mL and the Activity (Rattus norvegicus [9]) was “Non-toxic”. For the same compound, the AUC(0-t) at 24 h [10] was 1490 µg·h/mL, the AUC(0-t) at 24 h [11] was 832 µg·h/mL and the Activity (Rattus norvegicus [12]) was “Non-toxic”. For the same compound, the Activity (Rattus norvegicus [13]) was 3495 IU/L, the Activity (Rattus norvegicus [14]) was 2952 IU/L and the Activity (Rattus norvegicus [15]) was 1937 IU/L. The Activity (Mus musculus [16]) was “inactive”.
`O=C(Nc1nc(-c2ccc(F)c(C(F)(F)F)c2)ns1)c1cnc(N2CCC(C(=O)O)CC2)c(Cl)c1` showed an EC50 (Thrombopoietin receptor) of 574 nM.
`O=C(Nc1nc(-c2ccc(F)c(OCC(F)(F)F)c2)c(F)s1)c1cnc(N2CCC(C(=O)O)CC2)c(Cl)c1` showed an EC50 (Thrombopoietin receptor) of 950 nM.
`CCCCc1cc(-c2nc(NC(=O)c3cnc(N4CCC(C(=O)O)CC4)c(Cl)c3)sc2F)ccc1F` showed an EC50 (Thrombopoietin receptor) of 220 nM.
Compound `O=C(Nc1nc(-c2ccc(F)c(Br)c2)c(F)s1)c1cnc(N2CCC(C(=O)O)CC2)c(Cl)c1` has an EC50 (Thrombopoietin receptor) of 670 nM.
With `N#Cc1sc(NC(=O)c2cnc(N3CCC(C(=O)O)CC3)c(Cl)c2)nc1-c1ccc(F)c(C(F)(F)F)c1` the EC50 (Thrombopoietin receptor) was > 898 nM.
For `O=C(Nc1nc(-c2ccc(F)c(C(F)(F)F)c2)c(Cl)s1)c1cnc(N2CCC(C(=O)O)CC2)c(Cl)c1`, the EC50 (Thrombopoietin receptor) was 86 nM.
`O=C(Nc1nc(-c2ccc(F)c(Cl)c2)c(F)s1)c1cnc(N2CCC(C(=O)O)CC2)c(Cl)c1` showed an EC50 (Thrombopoietin receptor) of 480 nM.
`O=C(Nc1nc(-c2cccc(C(F)(F)F)c2F)c(F)s1)c1cnc(N2CCC(C(=O)O)CC2)c(Cl)c1` gave an EC50 (Thrombopoietin receptor) of 702 nM.
Work on `O=C(Nc1nc(-c2ccc(F)c(OC(F)(F)F)c2)c(F)s1)c1cnc(N2CCC(C(=O)O)CC2)c(Cl)c1` yielded an EC50 (Thrombopoietin receptor) of 620 nM.
Work on `CC(C)Cc1cc(-c2nc(NC(=O)c3cnc(N4CCC(C(=O)O)CC4)c(Cl)c3)sc2F)ccc1F` yielded an EC50 (Thrombopoietin receptor) of 58 nM.
Compound `O=C(Nc1nc(-c2ccc(F)c(C(F)(F)F)c2)cs1)c1cnc(N2CCC(C(=O)O)CC2)c(Cl)c1` has an EC50 (Thrombopoietin receptor) of 100 nM.
In the case of `O=C(Nc1ccn(-c2cccc(C(F)(F)F)c2F)n1)c1cnc(N2CCC(C(=O)O)CC2)c(Cl)c1`, the EC50 (Thrombopoietin receptor) is reported as > 811 nM.
For `O=C(Nc1nc(-c2ccc(F)c(C(F)(F)F)c2)c(F)s1)c1cnc(N2CCC(C(=O)O)CC2)c(Cl)c1`, the EC50 (Mus musculus [5]) was 7 µg·h/mL, the EC50 (Thrombopoietin receptor) was 89 nM and the Activity (Rattus norvegicus [9]) was “Non-toxic”. The Activity (Rattus norvegicus [12]) was “Non-toxic” and the Activity (Mus musculus [16]) was “inactive”.

Reference: ChEMBL document CHEMBL1177821, “Structure-activity relationships and hepatic safety risks of thiazole agonists of the thrombopoietin receptor” (Bioorg Med Chem Lett, 2010)
